FGF22 binding: shifts melting point of recombinant human FGF22. recombinant FGF22 thermal shift, SYPRO orange fluorescence; percent of sucrose octasulfate shift, DMSO zero. activity (Tm shift, normalised), % at 9.99 µM. 1.5% of 340,000 active;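 active means mean Tm shift, scaled 0 neutral to 100 positive control, at about 1.3% or above, every replicate too, limit read from the data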
Target sequence (Q9HCT0 whole entry, looked up): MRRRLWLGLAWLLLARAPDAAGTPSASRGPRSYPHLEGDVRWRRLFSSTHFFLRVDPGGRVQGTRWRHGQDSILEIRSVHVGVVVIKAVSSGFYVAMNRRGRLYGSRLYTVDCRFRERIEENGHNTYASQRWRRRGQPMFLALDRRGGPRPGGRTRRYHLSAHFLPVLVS
Casp6 inh: blocks human caspase-6 cleavage activity | P55212 | purified caspase-6, Z-VEID-R110 cleavage fluorescence | inhibition, % at 12.5 µM | 0.53% of 350,000 active | AID 686996;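 active means mean inhibition across replicates at least about 35%, with every replicate also reaching that limit, limit read from the data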
Target sequence (P55212 24-179 limits assumed): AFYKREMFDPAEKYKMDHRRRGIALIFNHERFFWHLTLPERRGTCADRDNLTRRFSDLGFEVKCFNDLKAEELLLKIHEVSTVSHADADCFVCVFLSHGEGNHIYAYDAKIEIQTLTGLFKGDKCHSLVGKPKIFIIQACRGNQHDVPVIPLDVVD
Target sequence (P55212 194-293 limits assumed): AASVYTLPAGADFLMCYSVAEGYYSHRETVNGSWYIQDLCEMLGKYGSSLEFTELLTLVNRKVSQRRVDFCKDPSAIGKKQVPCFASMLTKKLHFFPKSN
SIRT5 block: inhibitors of human sirtuin-5 desuccinylase; Q9NXA8; Purified SirT5, succinyl-peptide AMC, trypsin-coupled fluorescence; inhibition, % at 15 µM; 1.1% of 330,000 active; in the data active means inhibition above about 15%
UCH37 inh: blocks the human deubiquitinase UCH37; AID 588478; 0.33% of 330,000 active; purified proteasome/UCH37, Ub-AMC cleavage fluorescence; Q9Y5K5; inhibition, % (no concentration beside the values);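 active means mean inhibition over replicate wells above about 20%, limit read from the data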
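Material: human UCH37 enzyme supplied as purified proteasome complex / Amount: 0.15 nM proteasome as dispensed / Buffer or medium: pH 7.4 Tris-HCl (50 mM) with ovalbumin, ATP-MgCl2, DTT / Times: preincubation 30 min, reaction 25 min, room temperature / Technique: AMC fluorescence from Ub-AMC cleavage, excitation 355 nm, emission 460 nm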
NSD2 HMT inh: inhibitors of human histone methyltransferase NSD2. O96028. NSD2 peptide methylation, AlphaScreen, 120 min. inhibition, % at 12.5 µM. 0.54% of 310,000 active; in the data active means inhibition above about 50%
Large screens that a line does not name were inactive. Rows were chosen to be rich in hits. Some 2.6% of all compounds tested hit in one or more screens of this group.

N#C[C@@H]1[C@H](c2ccccc2-c2ccc(F)cc2)[C@H](CO)N1C(=O)Cc1ccccc1	none (no result: UCH37 inh, NSD2 HMT inh)
CN(C(=O)CSc1nc2ccccc2o1)C1CCS(=O)(=O)C1 (configuration not stated)	SIRT5 block 16
NS(=O)(=O)c1ccc(N/N=C/c2ccccc2C(=O)O)c([N+](=O)[O-])c1	FGF22 binding 43.2 (no result: UCH37 inh)
COC(=O)C[C@H]1C=C[C@H](NC(=O)c2ccccc2)[C@H](CO)O1	none (no result: UCH37 inh, NSD2 HMT inh)
COc1ccc(NC(=O)COC(=O)C2=COCCO2)cc1OC	FGF22 binding 44
CCOc1ccc(NC(=O)COC(=O)Cc2ccsc2)cc1	SIRT5 block 20
O=C1c2ccc3c4c(ccc(c24)C(=O)N1c1ccc2ccccc2c1)CC3	none (no result: FGF22 binding, Casp6 inh, SIRT5 block)
CCCC(=O)Nc1ccc2c(c1)C(=O)N(C)C[C@H](OC)[C@@H](C)CN(C(=O)c1cccnc1)[C@@H](C)CO2	none (no result: UCH37 inh, NSD2 HMT inh)
c1ccc(-c2nc(-c3cccs3)[nH]c2-c2ccccc2)cc1	SIRT5 block 15
CCCNC(=O)C[C@@H]1CC[C@@H]2[C@H](COC[C@@H](O)CN2C(=O)Nc2cccc(Cl)c2)O1	none (no result: UCH37 inh, NSD2 HMT inh)
O=C1CN(C(=O)COC(=O)c2cc(S(=O)(=O)N3CCOCC3)ccc2Cl)c2ccccc2N1	FGF22 binding 43
CO[C@H]1CN(C)C(=O)c2ccc(NS(=O)(=O)c3cccc(F)c3)cc2OC[C@H](C)N(C(=O)Cc2cccnc2)C[C@H]1C	none (no result: SIRT5 block, UCH37 inh, NSD2 HMT inh)
CN1C(=O)S/C(=C/c2cccn2-c2cccc(C(=O)O)c2)C1=O	none (no result: UCH37 inh)
O=C(/C=C\c1ccco1)c1ccc(NC(=O)c2ccco2)cc1	FGF22 binding 42.9
COc1ccc(-c2ccc([C@H]3[C@H](C#N)N[C@H]3CO)cc2)cc1	none (no result: UCH37 inh, NSD2 HMT inh)
CC(=O)Nc1ncc2c(n1)CC(c1ccco1)CC2=O (configuration not stated)	SIRT5 block 16 (no result: FGF22 binding)
Cc1ccc(NC(=O)c2ocnc2C)cc1Cl	Casp6 inh 59
CCNC(=O)[C@@H]1[C@@H](CO)[C@@H]2Cn3c(cccc3=O)[C@H]1N2C(=O)c1ccc(F)cc1	none (no result: FGF22 binding, UCH37 inh, NSD2 HMT inh)
Cc1noc(C)c1NC(=O)N(C)C[C@H]1Oc2ccc(NS(C)(=O)=O)cc2C(=O)N([C@H](C)CO)C[C@@H]1C	none (no result: UCH37 inh, NSD2 HMT inh)
COc1ccc(OC)c(NC(=O)CSc2nnc(CNC(=O)c3cccs3)o2)c1	SIRT5 block 21.2
COc1ccc(N2C(=O)CSC23C(=O)Nc2ccccc23)cc1 (configuration not stated)	none (no result: FGF22 binding, Casp6 inh, SIRT5 block, NSD2 HMT inh)
Cc1cccc(OCC(=O)Nc2ccc(C(=O)c3ccc(C(=O)O)cc3)cc2)c1	UCH37 inh 35
CCOC(=O)C1(CCOC)CCN(C2C3CC4CC(C3)CC2C4)CC1 (configuration not stated)	FGF22 binding 43 (no result: Casp6 inh)
CCCNC(=O)N1CC2(C1)[C@H](c1ccccc1)[C@@H](CO)N2C(=O)C1CCC1	none (no result: FGF22 binding, UCH37 inh, NSD2 HMT inh)
CCc1cccc(CC)c1NC(=O)COC(=O)Cc1ccsc1	none
CO[C@H]1CN(C)C(=O)c2cccc(C#N)c2OC[C@@H]2O[C@@H](CC[C@H]2OC)CCN(C)C(=O)[C@H]1C	none (no result: UCH37 inh, NSD2 HMT inh)
COCCCNC(=O)/C(C#N)=C/c1ccc(OCC(=O)O)c(OC)c1	Casp6 inh 41
Cc1ccc(NC(=O)CCC(=O)c2cccs2)cc1F	SIRT5 block 101
CCCCCC(=O)Nc1cc(S(=O)(=O)O)cc2cc(S(=O)(=O)O)cc(O)c12	Casp6 inh 98, SIRT5 block 36, NSD2 HMT inh 105 (no result: UCH37 inh)
CC1(C(=O)NCc2cc(F)cc(C(F)(F)F)c2)C=CC2(CCCCC2)N1C(=O)c1ccccc1 (configuration not stated)	SIRT5 block 24 (no result: NSD2 HMT inh)
C[C@H](CO)N1C[C@H](C)[C@@H](CN(C)S(=O)(=O)c2cccs2)Oc2ccc(NC(=O)Nc3cccc4ccccc34)cc2C1=O	none (no result: UCH37 inh, NSD2 HMT inh)
C[C@@H]1CN([C@@H](C)CO)C(=O)c2cc(NC(=O)C3CCCCC3)ccc2O[C@@H]1CN(C)CC1CC1	none (no result: Casp6 inh, UCH37 inh, NSD2 HMT inh)
Oc1ccc(C=NN=Cc2ccco2)c(O)c1	none (no result: UCH37 inh, NSD2 HMT inh)
CC(=O)Nc1cccc(NC(=O)c2ccc(Br)cc2)c1	none
COc1cccc(N=C(N)N)c1	FGF22 binding 43.4
CCOC(=O)NN=C(c1ccccc1)C(O)c1ccccc1 (configuration not stated)	none (no result: FGF22 binding, Casp6 inh, SIRT5 block, NSD2 HMT inh)
COc1cccc(NC(=O)Cn2c(=O)n(C)c(=O)c3sc4c(c32)COC(C)(C)C4)c1	Casp6 inh 43.9
O=C(C[C@@H]1CC[C@H]2[C@@H](COC[C@@H](O)CN2C(=O)Nc2ccc(Cl)c(Cl)c2)O1)NCc1ccc(Cl)c(Cl)c1	SIRT5 block 15 (no result: UCH37 inh, NSD2 HMT inh)
CCC(=O)N1[C@@H]2CN(S(=O)(=O)c3ccccc3C)c3ccccc3[C@@H]2[C@@H]1CO	none (no result: UCH37 inh, NSD2 HMT inh)
CCN(CC)CCN1CCn2c3c(c4cc(C)ccc42)CCCC31 (configuration not stated)	FGF22 binding 43.5
O=C1CN(C(=O)COC(=O)/C=C/c2ccc(S(=O)(=O)N3CCOCC3)cc2)c2ccccc2N1	none
Cc1cccc(NC(=O)Cn2nnc3sc4c(c3c2=O)CC(C)(C)OC4)c1	none
C[C@H]1CN([C@@H](C)CO)C(=O)c2cc(NS(=O)(=O)c3ccc(Cl)cc3)ccc2O[C@H]1CN(C)Cc1ccc(Cl)c(Cl)c1	SIRT5 block 23 (no result: Casp6 inh, UCH37 inh, NSD2 HMT inh)
Cc1ccc(NC(=O)CN(C)C(=O)COc2ccc(C(=O)c3ccc(F)cc3)cc2)cc1	FGF22 binding 44
CCc1cccc(NC(=O)c2cc(S(=O)(=O)N3CCCCC3)ccc2N2CCOCC2)c1	FGF22 binding 43 (no result: SIRT5 block, UCH37 inh, NSD2 HMT inh)
O=C(Nc1ccccc1C(=O)NN=Cc1ccco1)c1ccccc1	none (no result: FGF22 binding, Casp6 inh, SIRT5 block, NSD2 HMT inh)
Cc1nc(C(F)(F)F)c(C(=O)N/N=C(\N)c2cccnc2)s1	FGF22 binding 43 (no result: UCH37 inh)
CN(C)S(=O)(=O)c1cccc(C(=O)OCC(=O)NCc2ccc3c(c2)OCO3)c1	FGF22 binding 43
O=Cc1ccc(O)cc1O	none (no result: SIRT5 block, NSD2 HMT inh)
C[C@H](NC(=O)[C@H]1[C@H](CO)[C@H]2Cn3c(cccc3=O)[C@@H]1N2Cc1ccccc1)c1ccccc1	none (no result: UCH37 inh, NSD2 HMT inh)
Cc1ccc([N+](=O)[O-])cc1S(=O)(=O)Nc1ccc(C(=O)N2CCN(C(=O)c3ccco3)CC2)cc1	Casp6 inh 54
O=S(=O)(c1ccc(N=C2NN=C(c3cc(F)ccc3F)CS2)cc1)N1CCOCC1	SIRT5 block 27 (no result: Casp6 inh, NSD2 HMT inh)
CC(=O)c1cccc(NC(=O)CCS(=O)(=O)c2ccc(Br)s2)c1	SIRT5 block 19
CCc1ccc2c(c1)C(=O)c1ccccc1C2=O	FGF22 binding 43
CC(C)(C=O)C1=CC(=O)c2ccccc2C1=O	NSD2 HMT inh 92 (no result: SIRT5 block)
NC[C@H](O)c1ccc(O)c(O)c1	Casp6 inh 78.9 (no result: NSD2 HMT inh)
CCOc1ncccc1C(=O)OC(C)C(=O)NC(=O)NC1CCCCC1 (configuration not stated)	FGF22 binding 43
O=C(Nc1ccc(F)cc1)N1C[C@@H]2[C@H](c3ccccc31)[C@@H](CO)N2C(=O)c1ccccc1F	none (no result: UCH37 inh, NSD2 HMT inh)
CCOc1cc(C(=O)OCC(=O)Nc2cc(C)on2)ccc1OCC(C)C	FGF22 binding 44

Screening data from PubChem.
